Measured values from PubChem BioAssay.
The source made the active and inactive calls.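 How the source made its calls, unless noted: active means viability at or under a set limit in both replicates, limit being median viability minus 3 SD (cut at about 48% in these data, passing the limit was not always enough); inconclusive means at or under the limit in just one replicate; inactive means at or above the limit in both replicates.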

Tests used:
[1] = HUVEC growth inhibition – cell-based, human, primary screen (AID 575;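 active means viability at or below 30% in both replicate assays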;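 further: 100% = median of untreated cell wells with 0.1% DMSO on each plate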); details: HUVEC proliferation, CellTiter-Glo luminescence, 72 h; at 10 µM; stronger effect = lower value
Summary of the method: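 Test system – primary HUVEC, no more than 12 passages · Dosing – one dose, 10 µM final, 0.1% DMSO · Times – 72 h treatment at 37 °C · Measured by – ATP-based CellTiter-Glo luminescent read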

[2] = H69AR cell proliferation blockers – human, duplicate replicates, primary screen (AID 580); details: H69AR lung tumor cells viability, ATP luminescence, 72 h; at 10 µM; stronger effect = lower value;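 further: 100% = mean luminescence of untreated wells and 0% = no signal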
[3] = MRP1 drug-resistance reversers in H69AR cells – cell-based, doxorubicin co-treatment, pilot screen (AID 601;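 active means viability loss from added drug above about 55%, and viability with drug at most 40%, in both replicates, limit read from the data, passing the limit was not always enough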); details: CellTiter-Glo, 72 h, at 10 µM; for differential viability (reversal): stronger effect = higher value
[4] = yeast transport mutant growth inhibition pilot in 384-well plates, post-Golgi transport modulator project (AID 636; in the data active means inhibition above about 31%); details: absorbance 615 nm, about 18 h, stronger effect = higher value
[5] = growth suppression of yeast trafficking mutant, preliminary HTS, modulators of trafficking downstream of Golgi apparatus project, 1536-format plate, OD 615 nm (AID 637; in the data active means inhibition above about 30%); details: yeast transport mutant growth, absorbance 615 nm, 18 h; stronger effect = higher value
[6] = H69AR cells + 2 uM doxorubicin, measured here: viability with 2 uM doxorubicin, stronger effect = lower value
[7] = H69AR cells, compound alone cytotoxicity

Compound	viability [1]	viability [2]	differential viability (reversal) ([3]; H69AR cells + 2 uM doxorubicin)	viability [3, 6] [%]	viability [3, 7] [%]	inhibition [4]	inhibition [5]
CSc1n[nH]c(NCc2ccccc2)n1	96.5% (inactive)	96.8% (inactive)	0.755% (inactive)	96.1	96.8	-5.13% (inactive)	1.43% (inactive)
c1ccc2[nH]c(CSc3nnc(-c4ccncc4)o3)nc2c1	104% (inactive)	90.9% (inactive)	-5.82% (inactive)	96.7	90.9	-2.24% (inactive)	2.06% (inactive)
CCC(=O)n1nc(-c2ccco2)nc1N	113% (inactive)	110% (inactive)	11.3% (inactive)	98.2	110	0.53% (inactive)	5.4% (inactive)
Nc1nc(CN2CCOCC2)cs1	101% (inactive)	100% (inactive)	3.83% (inactive)	96.1	100	-1.69% (inactive)	0.95% (inactive)
CCOCCCNC(=O)c1ccc2c(c1)ncn2C1CCCC1	91% (inactive)	95.8% (inactive)	7.26% (inactive)	88.5	95.8	2.24% (inactive)	-3.81% (inactive)
COc1ccc(C(=O)COC(=O)CCn2nnc(-c3cccs3)n2)cc1	110% (inactive)	102% (inactive)	9.01% (inactive)	93.4	102	-0.27% (inactive)	-6.35% (inactive)
Cc1onc(-c2c(Cl)cccc2Cl)c1C(=O)NCCCN1CCOCC1	108% (inactive)	100% (inactive)	-1.13% (inactive)	101	100	-2.5% (inactive)	-2.22% (inactive)
CCCN(CCC)CCCNS(=O)(=O)c1ccc2c(c1)oc(=O)n2C	92.2% (inactive)	94.7% (inactive)	0.825% (inactive)	93.8	94.7	-4.4% (inactive)	-4.44% (inactive)
Cc1ccc(NCc2nnc(SCC(=O)NCc3ccco3)n2CC2CCCO2)cc1Cl (stereo not drawn)	85.6% (inactive)	88.5% (inactive)	-7.28% (inactive)	95.8	88.5	5% (inactive)	-3.17% (inactive)
CC1CCN(C(=O)CSc2nnc(-c3cccnc3)n2C2CCCCC2)CC1	112% (inactive)	97.5% (inactive)	-3.36% (inactive)	101	97.5	-2.76% (inactive)	0.16% (inactive)
COc1ccccc1CNC(=O)C1CCN(S(=O)(=O)N2CCCCC2)CC1	83.4% (inactive)	81.7% (inactive)	1.51% (inactive)	80.2	81.7	-1.97% (inactive)	3.81% (inactive)
CC(=O)N1CCN(S(=O)(=O)c2ccc(S(=O)(=O)NC3CC3)cc2)CC1	112% (inactive)	92.3% (inactive)	5.03% (inactive)	87.3	92.3	-6.8% (inactive)	2.86% (inactive)
CCOC(=O)c1c(COC(=O)c2ccco2)nc2ccccc2[n+]1[O-]	90.3% (inactive)	87.2% (inactive)	2.55% (inactive)	84.6	87.2	-5.73% (inactive)	3.97% (inactive)
COC(=O)C1(C(=O)OC)Sc2ccccc2C1=O	87.2% (inactive)	101% (inactive)	10.6% (inactive)	90.8	101	-3.9% (inactive)	3.33% (inactive)
COCCN(CC(=O)Nc1ccccc1C)S(=O)(=O)c1ccc(S(=O)(=O)N2CCCC2)cc1	101% (inactive)	95.7% (inactive)	4.26% (inactive)	91.5	95.7	-7.2% (inactive)	4.13% (inactive)
CCc1nnc(NC(=O)CCC(=O)Nc2ccccc2)s1	94.8% (inactive)	90% (inactive)	-2.88% (inactive)	92.9	90	-4.27% (inactive)	5.71% (inactive)
Cc1cc(C)c(OCC(=O)Nc2cccc(O)c2)cc1C	78.2% (inactive)	101% (inactive)	3.2% (inactive)	97.7	101	-5.07% (inactive)	3.97% (inactive)
CN(Cc1nc(-c2ccncc2)no1)S(=O)(=O)c1ccc(Br)cc1	90.4% (inactive)	89.6% (inactive)	-4.28% (inactive)	93.9	89.6	-5.32% (inactive)	1.75% (inactive)
O=S1(=O)C=C(Sc2nnc(-c3ccccc3)o2)c2ccccc21	42.9% (inactive)	1.65% (active)	0.375% (inactive)	1.27	1.65	57% (active)	95.8% (active)
O=C(CN1C(=O)COc2ccccc21)NCCCN1CCN(Cc2ccccc2)CC1	98.5% (inactive)	87.3% (inactive)	2.35% (inactive)	85	87.3	3.51% (inactive)	22.4% (inactive)

Compound	viability [1]	viability [2]	differential viability (reversal) ([3]; H69AR cells + 2 uM doxorubicin)	viability [3, 6] [%]	viability [3, 7] [%]	inhibition [4]	inhibition [5]
COc1ccc(CN2C(=O)C(O)(CC(=O)c3c(C)n[nH]c3C)c3ccccc32)cc1OC (stereo not drawn)	105% (inactive)	95.4% (inactive)	3.36% (inactive)	92	95.4	-0.53% (inactive)	-4.44% (inactive)
CCOc1ccc(OCC)c(NS(=O)(=O)c2ccc3c(c2)n(C)c(=O)c(=O)n3C)c1	112% (inactive)	95.1% (inactive)	5.37% (inactive)	89.7	95.1	-0.13% (inactive)	1.27% (inactive)
O=C(CCC(=O)N1CCN(S(=O)(=O)c2ccccc2)CC1)c1cccs1	102% (inactive)	90.9% (inactive)	4.42% (inactive)	86.5	90.9	-5.32% (inactive)	-3.33% (inactive)
Cc1cc(C)cc(Nc2ncc3c(n2)CC(c2ccco2)CC3=O)c1 (stereo not drawn)	86.1% (inactive)	88.3% (inactive)	1% (inactive)	87.3	88.3	-6.67% (inactive)	3.17% (inactive)
COc1ccc(-n2c(N)c(C(=O)NCc3ccco3)c3nc4ccccc4nc32)c(OC)c1	61.8% (inactive)	11% (active)	-1.38% (inactive)	12.4	11	-0.8% (inactive)	-0.16% (inactive)
CC1(c2ccc(OC(F)F)cc2)NC(=O)N(CC(=O)Nc2ccc3c(c2)OCO3)C1=O (stereo not drawn)	81.6% (inactive)	91.7% (inactive)	-2.95% (inactive)	94.7	91.7	-5.71% (inactive)	-3.65% (inactive)
Cc1nc2ccccc2c(=O)n1NC(=O)c1ccc(F)cc1Cl	103% (inactive)	94.2% (inactive)	-4.19% (inactive)	98.4	94.2	-4.34% (inactive)	2.22% (inactive)
COc1cc(NS(=O)(=O)c2cccc3nsnc23)c(C(=O)O)cc1OC	102% (inactive)	102% (inactive)	8.71% (inactive)	93.4	102	-1.43% (inactive)	-1.9% (inactive)
COc1ccc(C2C(C(C)=O)=C(C)N=c3s/c(=C\c4ccc5c(c4)OCO5)c(=O)n32)c(OC)c1 (stereo not drawn)	77.2% (inactive)	99.7% (inactive)	-2.84% (inactive)	103	99.7	-2.08% (inactive)	-4.76% (inactive)
COc1ccc(-c2coc3c(CN4CCCCC4)c(O)c(CN4CCCCC4)c(O)c3c2=O)cc1	76.7% (inactive)	1.48% (active)	-0.025% (inactive)	1.5	1.48	0% (inactive)	6.19% (inactive)
O=C(COC(=O)c1ccc(NS(=O)(=O)c2ccc3c(c2)OCCO3)cc1)NCC1CCCO1 (stereo not drawn)	104% (inactive)	107% (inactive)	11.2% (inactive)	95.8	107	-1.69% (inactive)	-7.78% (inactive)
CC(=O)Nc1ccc(NC(=O)c2ccccc2F)cc1	110% (inactive)	108% (inactive)	16.1% (inactive)	92.2	108	-1.82% (inactive)	-4.13% (inactive)
COC(=O)Cn1c2ccccc2c2nc(C)sc21	87.2% (inactive)	92.7% (inactive)	1.14% (inactive)	91.5	92.7	-0.8% (inactive)	-3.65% (inactive)
O=C(NC1CCCCC1)C(c1ccc(Cl)cc1)N(C(=O)c1cnccn1)c1ccc2c(c1)OCO2 (stereo not drawn)	80.4% (inactive)	80.2% (inactive)	4.39% (inactive)	75.8	80.2	-5.47% (inactive)	-5.71% (inactive)
COc1ccccc1-c1ccc(Nc2cccc(C(C)=O)c2)nn1	55.8% (inactive)	71.6% (inactive)	15.8% (inactive)	55.8	71.6	-0.52% (inactive)	-4.92% (inactive)
COc1cccc(-c2noc(CCC(=O)NC3CCCCC3)n2)c1	91.5% (inactive)	97.6% (inactive)	0.295% (inactive)	97.3	97.6	-2.63% (inactive)	-5.4% (inactive)
O=C(O)C1CC(=O)N(c2ccc(OCc3c(F)cccc3Cl)cc2)C1 (stereo not drawn)	105% (inactive)	105% (inactive)	4.8% (inactive)	101	105	-0.52% (inactive)	-1.9% (inactive)
CCCn1c(SCC(=O)NCc2ccco2)nc2c1c(=O)n(C)c(=O)n2C	87.6% (inactive)	94.4% (inactive)	15.9% (inactive)	78.5	94.4	-7.87% (inactive)	2.38% (inactive)
CCCCNC(=O)OC(C)CNC(=O)Oc1cccc(C)c1 (stereo not drawn)	75.7% (inactive)	93.8% (inactive)	1.64% (inactive)	92.2	93.8	-4.08% (inactive)	3.49% (inactive)
